Laboratory results reported in ChEMBL document CHEMBL1129574, “Synthesis, structure-activity relationships, and pharmacokinetic properties of dihydroorotate dehydrogenase inhibitors: 2-cyano-3-cyclopropyl-3-hydroxy-N-[3'-methyl-4'-(trifluoromethyl)phenyl ] propenamide and related compounds” (J Med Chem, 1996).

How the values were obtained:
[1] = t1/2 in mouse plasma after oral dose (30/mg/Kg); format: ADME, organism-based
Outline: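 Male CD-1 mice (25–32 g, n=5/time point) gavaged orally 30 mg/kg (10 mL/kg). Blood by exsanguination under ether at 0, 1, 3, 6, 24, 48, 72 h, pooled per time point, heparinized; plasma stored −20 °C. Drug quantified by reversed-phase HPLC (ODS, pH 7 phosphate/acetonitrile 65:35, UV 300 nm) with internal standard and spiked-plasma calibration.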

[2] = t1/2 in rat plasma after oral dose (10 mg/kg); format: ADME, organism-based
Outline: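 Male Wistar CFHB rats (190–220 g, n=3/time point) given 10 mg/kg orally by gavage (10 mL/kg). Cardiac-puncture blood under ether at 0, 1, 3, 6, 24, 48, 72 h, individual heparinized samples; plasma kept at −20 °C. Levels by HPLC (ODS column, 0.1 M pH 7 phosphate 65%/acetonitrile 35%, UV 300 nm), internal standard, peak-area calibration from spiked blank plasma.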

[3] = target: Dihydroorotate dehydrogenase (quinone), mitochondrial (Mus musculus, UniProt O35435); test: Inhibitory concentration tested on enzyme dihydroorotate dehydrogenase in mouse
Sequence of Dihydroorotate dehydrogenase (quinone), mitochondrial (Mus musculus, UniProt O35435) (O35435 whole entry): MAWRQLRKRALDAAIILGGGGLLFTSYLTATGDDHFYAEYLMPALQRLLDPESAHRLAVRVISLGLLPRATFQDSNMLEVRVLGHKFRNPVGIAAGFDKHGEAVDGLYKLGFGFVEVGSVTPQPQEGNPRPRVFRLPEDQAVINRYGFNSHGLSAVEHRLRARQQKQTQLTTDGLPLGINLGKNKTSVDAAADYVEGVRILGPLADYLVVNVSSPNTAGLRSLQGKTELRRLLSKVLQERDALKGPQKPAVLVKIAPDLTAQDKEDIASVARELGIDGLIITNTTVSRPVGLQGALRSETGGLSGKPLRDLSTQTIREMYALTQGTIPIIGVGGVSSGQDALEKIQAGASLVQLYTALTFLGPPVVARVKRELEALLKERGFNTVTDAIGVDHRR

Rattus norvegicus [4] = test: Compound was tested in vivo for its ability to inhibit DTH(delayed type hypersensitivity ) in rat at a concentration of 3 mg/kg; format: functional
Outline: (§1)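 Male CFHB rats (160-180 g, n=7-12) sensitized day 0 by tail-base s.c. FCA (0.4 mg M. tuberculosis in liquid paraffin); controls got incomplete adjuvant. Day 7 challenge: soluble M. tuberculosis extract 0.4 mg into right hind footpad, saline in left. Oral dosing once daily days 4-6 and twice day 7 (1 h before, 6 h after). Edema read at 24 h; Student's t-test.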

[5] = target: Dihydroorotate dehydrogenase (quinone), mitochondrial (Rattus norvegicus, UniProt Q63707); test: Inhibitory concentration tested against enzyme dihydroorotate dehydrogenase in rat
Sequence of Dihydroorotate dehydrogenase (quinone), mitochondrial (Rattus norvegicus, UniProt Q63707) (Q63707 whole entry): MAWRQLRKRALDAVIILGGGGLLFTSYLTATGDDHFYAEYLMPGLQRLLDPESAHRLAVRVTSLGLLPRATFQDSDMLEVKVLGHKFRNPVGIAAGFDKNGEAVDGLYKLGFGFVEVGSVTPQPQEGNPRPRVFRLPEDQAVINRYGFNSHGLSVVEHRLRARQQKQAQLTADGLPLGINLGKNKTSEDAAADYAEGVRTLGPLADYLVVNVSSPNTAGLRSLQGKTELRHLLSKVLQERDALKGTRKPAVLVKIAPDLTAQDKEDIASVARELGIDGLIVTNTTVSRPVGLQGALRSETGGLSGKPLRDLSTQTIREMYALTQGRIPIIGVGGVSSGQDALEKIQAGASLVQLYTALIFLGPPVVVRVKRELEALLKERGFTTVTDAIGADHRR

Mus musculus [6] = test: Compound was tested in vivo for its ability to inhibit DTH(delayed type hypersensitivity ) in mouse at a concentration of 30 mg/kg; format: functional
Outline: (§2)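 Male CD-1 mice (25–30 g, n = 8-16) sensitized day 0 by s.c. 1 mg methylated BSA in saline/Freund's complete adjuvant; negative controls saline/FCA. Day 7 challenge: MBSA 0.1 mg into right hind footpad, saline in left. Oral dosing once daily days 4–6 plus twice on day 7 (1 h before, 6 h after challenge). Paw edema read 24 h post-challenge; Student's t-test.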

Mus musculus [7] = test: In vivo for its ability to inhibit delayed type hypersensitivity in mouse following 30 mg/kg administration.; format: functional; outline: as §2
Rattus norvegicus [8] = test: Compound was tested in vivo for its ability to inhibit DTH(delayed type hypersensitivity )in rat at a concentration of 3 mg/kg; format: functional; outline: as §1
Mus musculus [9] = test: In vivo ability to inhibit delayed type hypersensitivity in mouse at a concentration of 100 mg/kg; format: functional; outline: as §2
Rattus norvegicus [10] = test: Compound was tested in vivo for its ability to inhibit DTH(delayed type hypersensitivity ) in rat at a concentration of 50 mg/kg; format: functional; outline: as §1
Mus musculus [11] = test: Compound was tested in vivo for its ability to inhibit DTH(delayed type hypersensitivity ) in mouse at a concentration of 100 mg/kg; format: functional; outline: as §2
Rattus norvegicus [12] = test: In vivo for its ability to inhibit delayed type hypersensitivity in rat following 10 mg/kg administration.
Rattus norvegicus [13] = test: Compound was tested in vivo for its ability to inhibit DTH(delayed type hypersensitivity )in rat at a concentration of 1 mg/kg; format: functional; outline: as §1

SMILES	half-life [1] [h]	half-life [2] [h]	IC50 [3] [µM]	IC50 [5] [µM]	inhibition in vivo at 3 mg/kg (Rattus norvegicus [4]) [%]	inhibition in vivo at 30 mg/kg (Mus musculus [6]) [%]	inhibition in vivo at 30 mg/kg (Mus musculus [7]) [%]	inhibition in vivo at 3 mg/kg (Rattus norvegicus [8]) [%]	inhibition in vivo at 100 mg/kg (Mus musculus [9]) [%]	inhibition in vivo at 50 mg/kg (Rattus norvegicus [10]) [%]	inhibition in vivo at 100 mg/kg (Mus musculus [11]) [%]	inhibition in vivo at 10 mg/kg (Rattus norvegicus [12]) [%]	inhibition in vivo at 1 mg/kg (Rattus norvegicus [13]) [%]
N#C/C(C(=O)Nc1ccc(S(=O)(=O)C(F)(F)F)cc1)=C(/O)C1CC1	14	14	0.089	0.003	66	43							
C=C/C(O)=C(\C#N)C(=O)Nc1ccc(C(F)(F)F)cc1				0.023					7	74			
N#C/C(C(=O)Nc1ccccc1Cl)=C(/O)C1CC1			16.6	13.3						-12	43		
C[S+]([O-])c1ccc(NC(=O)/C(C#N)=C(\O)C2CC2)cc1 (stereo not given)			22.4	0.832						71	1		
C/C=C/C(O)=C(\C#N)C(=O)Nc1ccc(C(F)(F)F)cc1			4.27	1.41						16	54		
N#C/C(C(=O)Nc1ccc(C(F)(F)F)cn1)=C(/O)C1CC1	5	7	0.158	0.017				40	67				
N#C/C(C(=O)Nc1cccc(C(F)(F)F)c1)=C(/O)C1CC1			0.525	0.479		41				49			
CS(=O)(=O)c1ccc(NC(=O)/C(C#N)=C(\O)C2CC2)cc1			15.1							50	36		
N#CCc1ccc(NC(=O)/C(C#N)=C(\O)C2CC2)cc1			37.2	4.57						3	36		
C#C/C(O)=C(\C#N)C(=O)Nc1ccc(C(F)(F)F)cc1			2.09	0.5						4	45		
N#C/C(C(=O)Nc1ccccc1C(F)(F)F)=C(/O)C1CC1			> 100	> 100						-4	-10		
C=CC/C(O)=C(\C#N)C(=O)Nc1ccc(C(F)(F)F)cc1	23	4	0.063	0.107		75				79			
N#C/C(C(=O)Nc1ccc([S+]([O-])C(F)(F)F)cc1)=C(/O)C1CC1 (stereo not given)	3	3	0.417	0.016	75	25							
CSc1ccc(NC(=O)/C(C#N)=C(\O)C2CC2)cc1	< 2	< 1	0.445	0.013						60	46		
N#C/C(C(=O)Nc1ccccc1)=C(/O)C1CC1			1.58	2		25				43			
N#C/C(C(=O)Nc1cccc(Cl)c1)=C(/O)C1CC1	2	3	3	0.343						25	55		

The remaining compounds from weak to strong by IC50 [3], led by results:

half-life [1] [h]	half-life [2] [h]	IC50 [3] [µM]	IC50 [5] [µM]	SMILES	inhibition in vivo at 3 mg/kg (Rattus norvegicus [4]) [%]	inhibition in vivo at 30 mg/kg (Mus musculus [6]) [%]	inhibition in vivo at 30 mg/kg (Mus musculus [7]) [%]	inhibition in vivo at 3 mg/kg (Rattus norvegicus [8]) [%]	inhibition in vivo at 100 mg/kg (Mus musculus [9]) [%]	inhibition in vivo at 50 mg/kg (Rattus norvegicus [10]) [%]	inhibition in vivo at 100 mg/kg (Mus musculus [11]) [%]	inhibition in vivo at 10 mg/kg (Rattus norvegicus [12]) [%]	inhibition in vivo at 1 mg/kg (Rattus norvegicus [13]) [%]
		0.288	0.234	Cc1ccc(NC(=O)/C(C#N)=C(\O)C2CC2)cc1						28	47		
11	10	0.282	0.011	Cc1cc(NC(=O)/C(C#N)=C(\O)C2CC2)ccc1C(F)(F)C(F)(F)F			65	70					
13	7	0.195	0.251	C=C(C)/C(O)=C(\C#N)C(=O)Nc1ccc(C(F)(F)F)cc1						78	54		
14	4	0.178	0.018	Cc1cc(NC(=O)/C(C#N)=C(\O)C2CC2)ccc1OC(F)(F)F			61	46					
10	13	0.178	0.011	Cc1cc(NC(=O)/C(C#N)=C(\O)C2CC2)ccc1SC(F)(F)F			55						68
6	6	0.071	0.04	CCc1cc(NC(=O)/C(C#N)=C(\O)C2CC2)ccc1C(F)(F)F			61					74	
8	4	0.055	0.014	Cc1cc(NC(=O)/C(C#N)=C(\O)C2CC2)ccc1C(F)(F)F			81					59	
28	8	0.047	0.021	N#C/C(C(=O)Nc1ccc(C(F)(F)F)cc1)=C(/O)C1CC1			85					53	
21	22	0.036		N#C/C(C(=O)Nc1ccc(Cl)cc1)=C(/O)C1CC1	74								
7	6	0.036	0.028	Cc1cc(NC(=O)/C(C#N)=C(\O)C2CC2)ccc1C#N			66					50	
